Assay outcomes (PubChem)
Sampled rows, rich in hits. Any-hit rate of the full collection: about 2.1%.
Mac1 fbg enh = enhancers of CD11b/CD18 adhesion to fibrinogen, primary screen, K562 cells, luminescence; ATPlite luminescence; hit rate 0.07% among 93,000; activation, % at 10 µM;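 active = 10 µM primary screen giving 50% or more activity, confirmed by 40% or more on retest at that dose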
TNAP act DEA = human TNAP enzyme activators, primary screen, biochemical, luminescent, intermediate phosphate acceptor level. Alkaline phosphatase, tissue-nonspecific isozyme (Homo sapiens), P05186. purified TNAP, CDP-star luminescence, 100 mM DEA, 30 min; active compounds read high; scale: 0 levamisole-inhibited, 1 vehicle-only enzyme. activation factor at 20 µM. 64,000 tested, under 10 active. AID 813, 2007;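 active = activation factor of at least 2 at 20 µM, relative to controls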
MT1-MMP txn act = MT1-MMP promoter reporter activation – cell-based, luciferase luminescence, primary screen; HT1080 MT1-MMP promoter luciferase reporter, overnight; active compounds read high; activation factor at 10 µM; hit rate 0.16% among 86,000;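 active = activation factor of at least 2 for MT1-MMP transcription at 10 µM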
SF-1 act = activators of human SF-1, primary screen, cell-based, CHO-K1, Gal4-SF-1 LBD, luciferase luminescence. Steroidogenic factor 1 (Homo sapiens), Q13285. CHO-K1 Gal4-SF-1 LBD luciferase reporter; % increase over DMSO SF-1-specific signal. activation, % at 10 µM. hit rate 1.9% among 65,000;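 active = activation above the mean activation of all tested compounds plus 3 SD, cut at about 50% in these data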
Target sequence (Q13285 whole entry, looked up, the tested form may be a part): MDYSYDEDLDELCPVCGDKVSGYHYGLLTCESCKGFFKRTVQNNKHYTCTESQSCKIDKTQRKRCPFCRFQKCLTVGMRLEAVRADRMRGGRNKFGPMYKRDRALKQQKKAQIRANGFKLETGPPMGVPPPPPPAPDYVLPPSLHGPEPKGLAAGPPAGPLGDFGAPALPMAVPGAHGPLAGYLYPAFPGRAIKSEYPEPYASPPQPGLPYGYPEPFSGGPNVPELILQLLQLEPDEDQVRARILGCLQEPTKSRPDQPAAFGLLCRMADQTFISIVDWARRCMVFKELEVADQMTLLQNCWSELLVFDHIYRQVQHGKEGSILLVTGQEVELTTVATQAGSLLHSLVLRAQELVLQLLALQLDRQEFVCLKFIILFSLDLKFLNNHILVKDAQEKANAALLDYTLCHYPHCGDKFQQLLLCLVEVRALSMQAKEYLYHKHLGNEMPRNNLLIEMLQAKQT
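Assay system: CHO-K1 cells co-transfected with Gal4 DBD–human SF-1 LBD, 5xGal4 luciferase reporter / Input: 4,000 cells per well / Incubation: 20 h compound exposure at 37 °C after 1 h cell settling / Detection: SteadyLite luciferase luminescence / Control set: DMSO negative control and −SF1 background wells / Replication: one test per compound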
CD11b adhes inh = inhibitors of CD11b/CD18 adhesion to fibrinogen, primary screen, K562 cells, luminescence | Integrin beta-2 (Homo sapiens) + Integrin alpha-M (Homo sapiens), P05107+P11215 | ATPlite luminescence; Mn2+ added to activate the integrin | inhibition, % at 10 µM | hit rate 0.54% among 93,000;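 active = primary inhibition of 50% or more at 10 µM, then 40% or more on retest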
RORA act = activators of orphan receptor RORA, primary screen, cell-based, luminescence; Nuclear receptor ROR-alpha (Homo sapiens), P35398; CHO-K1 Gal4-RORA LBD luciferase reporter; percent increase over mock-subtracted basal signal; activation, % at 10 µM; hit rate 1.5% among 65,000;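 active = activation above the mean of all tested compounds plus 3 SD, cut at about 49% in these data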;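 note: 0% = DMSO-treated RORA cells and 100% = added signal equal to DMSO minus mock-transfected cells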
* = called active by the depositor; x = not tested or not shown.

SMILES	Mac1 fbg enh	TNAP act DEA	MT1-MMP txn act	SF-1 act	CD11b adhes inh	RORA act
FC(F)(F)c1cnc(NNC(=S)Nc2ccccc2Cl)c(Cl)c1	-10	x	x	x	100*	x
O=C(O)CC(NS(=O)(=O)c1cccc2nsnc12)c1ccc(F)cc1 (centres undefined)	-9	0.9	1	-1	60*	-11
COc1cccc(NC(=O)c2cccc(OC)c2OC)c1	2	0.9	1.5	31	-6	38
N#C/C(=N\Nc1cccc2ccccc12)c1nnc2n1CCCCC2	27	x	x	x	5	x
CSc1ncccc1-c1nc2ccccc2[nH]1	-2	x	x	x	0	x
O=C(OCc1nc2ccccc2s1)c1cccs1	-2	0.9	1.5	50*	5	53*
Cc1cc2n(n1)C(c1ccc(N(C)C)cc1)Nc1ccccc1-2 (centres undefined)	8	0.9	1.3	75*	-3	13
O=C(NCCc1ccccc1)c1cc(-c2ccco2)on1	x	0.8	1.5	86*	x	69*
O=C(c1ccc(Cl)cc1)N1CCC(O)(CSc2ccc(Cl)cc2Cl)CC1	-8	x	x	x	66	x
CC(C)(C)c1cc(C(c2cccnc2)N2CCN(CCO)CC2)cc(C(C)(C)C)c1O (centres undefined)	-6	0.9	x	-34	52*	13
COc1ccc(-c2cc(-c3ccccc3O)[nH]n2)cc1OC	0	1	1.2	23	13	-9
CC1=C(C(=O)OCC(Br)(Br)Br)C(c2ccccc2)NC(=O)N1CCCC(=O)O (centres undefined)	x	x	1.3	x	x	x
O=C(COc1ccccc1)Nc1nc2ccccc2[nH]1	-2	1	1.4	60*	-4	55*
CCCOc1ccc(Br)cc1CSC(=N)N	-7	x	x	x	102*	x
CCCCC(=O)Nc1ccc(C(=O)Nc2ccc3c(c2)OCO3)cc1	22	0.8	1.2	51*	-2	60*
CCCCNC(=O)CSc1nc2ccsc2c(=O)n1C1CCN(C(=O)OCC)CC1	1	x	1.2	x	-11	x
CNC(=S)Nc1cc(OC)ccc1OC	1	x	x	x	-19	x
Cc1ccc2c(CC(=O)N3CCc4ccccc43)coc2c1	1	0.9	1.4	87*	-1	48
Cn1c(SCC(=O)c2ccc(F)cc2)nnc1-c1cnccn1	-5	1	2.8*	15	-6	20
CCOc1ccc2nc(SCC(=O)c3cccs3)sc2c1	-1	0.8	1.3	54*	2	26
COC(=O)[C@H](Cc1ccccc1)NC(=O)Nc1ccc(C)cc1	-4	x	1.2	x	5	x
O=c1c2ccccc2nnn1CSc1nnc2ccccn12	-3	0.9	1.5	78*	-8	23
O=C(/C=C/c1ccccc1)c1cc(Br)ccc(=O)c1O	-3	x	x	x	88*	x
O=C(CN1CCOCC1)Nc1ccc(-c2nc3ccccc3[nH]2)cc1	-1	0.9	x	52*	12	38
Cc1nn(-c2ccccn2)c2c1-c1nc(N)ncc1CC2	-7	1.1	1.9	45	14	51*
SMILES	Mac1 fbg enh	TNAP act DEA	MT1-MMP txn act	SF-1 act	CD11b adhes inh	RORA act
Cc1c(C(=O)Nc2ccccn2)oc2ccccc12	-7	0.8	1	69*	-8	40
CCn1nc([N+](=O)[O-])c(C(C#N)c2nc3cc(C(F)(F)F)ccc3s2)c(Cl)c1=O (centres undefined)	-8	x	x	x	94*	x
C/C(N)=C(/C#N)C(=O)CSc1nc2cc(Cl)ccc2s1	0	1	1.4	-8	12	-18
CCOc1ccc(NC(=O)CCCOc2cc(=O)n(C)c3ccccc23)cc1	1	x	1.2	x	-18	x
Cc1ccc(-n2nnnc2SCn2nnc3ccccc3c2=O)cc1	1	x	1.4	x	4	x
CCCCNC(=O)c1cc(-c2ccc(OC)cc2)on1	13	0.9	x	47	22	59*
O=C(N/N=C/c1cccc(F)c1)c1cc(-c2ccco2)nc2ccccc12	10	x	x	x	-4	x
CCOC(=O)CC(NC(=O)c1ccc(C)cc1)c1ccc(C)cc1 (centres undefined)	-1	x	1.1	x	14	x
Fc1ccc(-c2nnc(-n3nnc4ccccc43)c3ccccc23)cc1	x	x	1.2	x	x	x
Nc1nc2ccccc2n1C(=O)CCc1ccccc1	1	0.9	1.9	67*	-34	45
O/N=C(\c1ccc(Cl)cc1Cl)c1ncc(C(F)(F)F)cc1Cl	-3	x	1.1	x	2	x
COc1cccc(C2=CC(c3ccc(N(C)C)cc3)n3nnnc3N2)c1 (centres undefined)	-4	0.9	1.5	9	-7	7
CN(C)S(=O)(=O)n1ccnc1	-4	x	1.1	x	-2	x
CC1CCN(c2cc(N)c(Cl)cc2[N+](=O)[O-])CC1	1	x	x	x	0	x
c1ccc(N2CCN(c3nc4cc5c(cc4s3)OCCO5)CC2)cc1	5	0.9	1.3	61*	27	77*
COc1ccc(CCNC(=O)c2nnn(-c3cccc(C)c3)c2N)cc1OC	2	x	1.1	x	3	x
CN(C)c1nc(N)nc(-c2nc3ccccc3s2)n1	3	0.9	1.8	54*	-14	11
CCC1=C(OC(=O)N(CC)CC)N2C(=O)OC(=NCCOC)[C@]2(C)[C@H]2C1=CC[C@H]1C(=O)N(C)C(=O)[C@H]12	x	x	1.1	x	x	x
Cc1ccc(C)c(OCCCCn2cnc3ccccc3c2=O)c1	-1	x	x	x	-5	x
Cn1cccc1C(=O)OCC(=O)Nc1ccc2c(c1)CCC2	-3	1	1.4	5	-7	28
Cc1cnc(C(=O)Nc2nnc(C)s2)cn1	3	0.9	1.2	1	9	-2
COc1ccccc1-c1cc(C(=O)NC(C)c2ccccc2)no1 (centres undefined)	-2	0.8	1.1	-10	18	-13
CCC#CCOCC(=S)Nc1ccccc1	x	x	1.2	x	x	x
Cc1cc(CNC(=O)[C@H](C)[C@H]2C[C@]2(C)[C@H](NC(=O)OCc2ccccc2)c2ccccc2)nn1C	x	x	1.1	x	x	x
CCOC(=O)C(C)n1cnc2c(cnn2-c2ccc(Cl)cc2)c1=O (centres undefined)	5	0.9	1.1	70*	-12	40
Cc1noc(C)c1COc1ccc(C(=O)OCC(=O)NC23CC4CC(CC(C4)C2)C3)cc1	1	x	1.2	x	56*	x
CCC(C)NC(=O)CC(NS(=O)(=O)c1ccc(C)cc1)c1ccc(OC)cc1 (centres undefined)	x	x	1.1	x	x	x
